Bridge positions count the residues as written; N and C are the ends. Square brackets hold non-standard residues; d marks the D form. Peptide text beside a SMILES is read from it. I, II: the chains in the order shown. pGlu = O=C1CC[C@@H](C(=O)O)N1

The test concerns C6. As to the kind of experiment: Relative potency for induction of Colony-Stimulating activity(CSA) of C6 stromal line. In kind it is functional, Mus musculus. Set-up: reference not given here. The method in brief:
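Murine C6 stromal cells (or subclone C6.4) were grown to confluence in RPMI with 10% FBS, then switched to serum-free medium with peptide (initially 0.001–1000 ng/mL, log doses, duplicate wells). Exposure was 1 h at 37 °C, followed by washing, and conditioned supernatant was collected 24 h later. Supernatant (10–2.5% v/v) plus C57Bl/6 femoral marrow went into 0.3% agar with 15% FBS for 7 days. Colonies of >50 cells were counted in triplicate. EC50 was taken from the ascending curve and expressed relative to the reference peptide.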
`NCCCC[C@H](NC(=O)[C@H](CCCC[C@H](NC(=O)[C@H](CC(=O)O)NC(=O)[C@H](CCC(=O)O)NC(=O)[C@@H]1CCCO1)C(=O)N[C@@H](CCCCN)C(=O)O)NC(=O)[C@H](CC(=O)O)NC(=O)[C@H](CCC(=O)O)NC(=O)[C@@H]1CCCO1)C(=O)O`: the Relative potency is on record as less than 1e-06.
The result for `NCCCC[C@H](NC(=O)[C@H](CCCC[C@H](NC(=O)[C@H](CC(=O)O)NC(=O)[C@H](CCC(=O)O)NC(=O)C1CCCCC1)C(=O)N[C@@H](CCCCN)C(=O)O)NC(=O)[C@H](CC(=O)O)NC(=O)[C@H](CCC(=O)O)NC(=O)C1CCCCC1)C(=O)O` reads less than 1e-06; that for `NCCCC[C@H](NC(=O)[C@H](CCCC[C@H](NC(=O)[C@H](CC(=O)O)NC(=O)[C@H](CO)NC(=O)[C@@H]1CCC(=O)N1)C(=O)N[C@@H](CCCCN)C(=O)O)NC(=O)[C@H](CC(=O)O)NC(=O)[C@H](CO)NC(=O)[C@@H]1CCC(=O)N1)C(=O)O`, 10.
`NCCCC[C@H](NC(=O)[C@H](CSSC[C@H](NC(=O)[C@H](CC(=O)O)NC(=O)[C@H](CCC(=O)O)NC(=O)[C@@H]1CCC(=O)N1)C(=O)N[C@@H](CCCCN)C(=O)O)NC(=O)[C@H](CC(=O)O)NC(=O)[C@H](CCC(=O)O)NC(=O)[C@@H]1CCC(=O)N1)C(=O)O` (I: [pGlu]EDCK-OH / II: [pGlu]EDCK-OH; disulfide I:4-II:4) displayed a Relative potency of 0.01.
`NCCCC[C@@H](CO)NC(=O)[C@H](CCCC[C@H](NC(=O)[C@H](CC(=O)O)NC(=O)[C@H](CCC(=O)O)NC(=O)[C@@H]1CCC(=O)N1)C(=O)N[C@H](CO)CCCCN)NC(=O)[C@H](CC(=O)O)NC(=O)[C@H](CCC(=O)O)NC(=O)[C@@H]1CCC(=O)N1`: the Relative potency is recorded as less than 1e-06.
The figure for `NCCCC[C@H](NC(=O)[C@H](CCCCC[C@H](NC(=O)[C@H](CC(=O)O)NC(=O)[C@H](CCC(=O)O)NC(=O)[C@@H]1CCC(=O)N1)C(=O)N[C@@H](CCCCN)C(=O)O)NC(=O)[C@H](CC(=O)O)NC(=O)[C@H](CCC(=O)O)NC(=O)[C@@H]1CCC(=O)N1)C(=O)O` is less than 1e-06; for `NCCCC[C@H](NC(=O)[C@H](CCCC[C@H](NC(=O)[C@H](CC(=O)O)NC(=O)[C@H](CO)NC(=O)c1ccccn1)C(=O)N[C@@H](CCCCN)C(=O)O)NC(=O)[C@H](CC(=O)O)NC(=O)[C@H](CO)NC(=O)c1ccccn1)C(=O)O` it is 100.
In turn, `NCCCC[C@H](NC(=O)[C@@H](CCCC[C@@H](NC(=O)[C@H](CC(=O)O)NC(=O)[C@H](CCC(=O)O)NC(=O)[C@@H]1CCC(=O)N1)C(=O)N[C@@H](CCCCN)C(=O)O)NC(=O)[C@H](CC(=O)O)NC(=O)[C@H](CCC(=O)O)NC(=O)[C@@H]1CCC(=O)N1)C(=O)O` had a Relative potency of less than 1e-06.
`NCCCC[C@H](NC(=O)[C@H](CCC(=O)O)NC(=O)[C@@H]1CCC(=O)N1)C(=O)N[C@@H](CCCC[C@H](NC(=O)[C@H](CCCCN)NC(=O)[C@H](CCC(=O)O)NC(=O)[C@@H]1CCC(=O)N1)C(=O)N[C@@H](CC(=O)O)C(=O)O)C(=O)N[C@@H](CC(=O)O)C(=O)O` displayed a Relative potency of less than 1e-06.
Take `NCCCC[C@@H](NC(=O)[C@H](CCCC[C@H](NC(=O)[C@H](CC(=O)O)NC(=O)[C@H](CCC(=O)O)NC(=O)[C@@H]1CCC(=O)N1)C(=O)N[C@H](CCCCN)C(=O)O)NC(=O)[C@H](CC(=O)O)NC(=O)[C@H](CCC(=O)O)NC(=O)[C@@H]1CCC(=O)N1)C(=O)O`: the Relative potency was less than 1e-06.
The figure for `NCCCC[C@H](NC(=O)[C@H](CC[C@H](NC(=O)[C@H](CC(=O)O)NC(=O)[C@H](CCC(=O)O)NC(=O)[C@@H]1CCC(=O)N1)C(=O)N[C@@H](CCCCN)C(=O)O)NC(=O)[C@H](CC(=O)O)NC(=O)[C@H](CCC(=O)O)NC(=O)[C@@H]1CCC(=O)N1)C(=O)O` is 1000; for `NCCC[C@H](NC(=O)[C@H](CCCC[C@H](NC(=O)[C@H](CC(=O)O)NC(=O)[C@H](CCC(=O)O)NC(=O)[C@@H]1CCC(=O)N1)C(=O)N[C@@H](CCCN)C(=O)O)NC(=O)[C@H](CC(=O)O)NC(=O)[C@H](CCC(=O)O)NC(=O)[C@@H]1CCC(=O)N1)C(=O)O` it is less than 1e-06.
Consider `NCCCC[C@H](NC(=O)[C@H](CCCCCC[C@H](NC(=O)[C@H](CC(=O)O)NC(=O)[C@H](CCC(=O)O)NC(=O)[C@@H]1CCC(=O)N1)C(=O)N[C@@H](CCCCN)C(=O)O)NC(=O)[C@H](CC(=O)O)NC(=O)[C@H](CCC(=O)O)NC(=O)[C@@H]1CCC(=O)N1)C(=O)O`, for which the Relative potency is listed as less than 1e-06.
The result for `NCCCC[C@H](NC(=O)[C@H](CCCC[C@H](NC(=O)[C@H](CC(=O)O)NC(=O)[C@H](CC(=O)O)NC(=O)[C@@H]1CCC(=O)N1)C(=O)N[C@@H](CCCCN)C(=O)O)NC(=O)[C@H](CC(=O)O)NC(=O)[C@H](CC(=O)O)NC(=O)[C@@H]1CCC(=O)N1)C(=O)O` reads 1.
`NCCCC[C@H](NC(=O)[C@H](CCCC[C@H](NC(=O)[C@H](CC(=O)O)NC(=O)[C@H](CCC(=O)O)NC(=O)[C@@H]1CCC(=O)N1)C(=O)N[C@@H](CCCCN)C(N)=O)NC(=O)[C@H](CC(=O)O)NC(=O)[C@H](CCC(=O)O)NC(=O)[C@@H]1CCC(=O)N1)C(N)=O` returned a Relative potency of 1.
The compound `NCCCC[C@H](NC(=O)[C@H](CCCC[C@H](NC(=O)[C@@H](CC(=O)O)NC(=O)[C@H](CCC(=O)O)NC(=O)[C@@H]1CCC(=O)N1)C(=O)N[C@@H](CCCCN)C(=O)O)NC(=O)[C@@H](CC(=O)O)NC(=O)[C@H](CCC(=O)O)NC(=O)[C@@H]1CCC(=O)N1)C(=O)O` registered a Relative potency of less than 1e-06.
The figure for `NCCCC[C@H](NC(=O)[C@H](CCCC[C@H](NC(=O)[C@H](CC(=O)O)NC(=O)[C@H](CCC(=O)O)NC(=O)c1ccc2ccccc2n1)C(=O)N[C@@H](CCCCN)C(=O)O)NC(=O)[C@H](CC(=O)O)NC(=O)[C@H](CCC(=O)O)NC(=O)c1ccc2ccccc2n1)C(=O)O` is less than 1e-06; for `NCCCC[C@H](NC(=O)[C@H](CCCC[C@H](NC(=O)[C@H](CC(=O)O)NC(=O)[C@H](CCC(=O)O)NC(=O)[C@H]1CCC(=O)N1)C(=O)N[C@@H](CCCCN)C(=O)O)NC(=O)[C@H](CC(=O)O)NC(=O)[C@H](CCC(=O)O)NC(=O)[C@H]1CCC(=O)N1)C(=O)O` it is 0.0001; for `NC(=O)CC[C@H](NC(=O)[C@H](CC[C@H](NC(=O)[C@H](CO)NC(=O)[C@H](CO)NC(=O)c1ccccn1)C(=O)N[C@@H](CCC(N)=O)C(N)=O)NC(=O)[C@H](CO)NC(=O)[C@H](CO)NC(=O)c1ccccn1)C(N)=O` it is less than 1e-06.
As to `NCCCC[C@H](NC(=O)[C@H](CCCC[C@H](NC(=O)[C@H](CCC(=O)O)NC(=O)[C@H](CCC(=O)O)NC(=O)[C@@H]1CCC(=O)N1)C(=O)N[C@@H](CCCCN)C(=O)O)NC(=O)[C@H](CCC(=O)O)NC(=O)[C@H](CCC(=O)O)NC(=O)[C@@H]1CCC(=O)N1)C(=O)O`, the Relative potency was 1.
The figure for `CCCC[C@H](NC(=O)[C@H](CCCC[C@H](NC(=O)[C@H](C)NC(=O)[C@H](CO)NC(=O)c1ccccn1)C(=O)N[C@@H](CCCC)C(N)=O)NC(=O)[C@H](C)NC(=O)[C@H](CO)NC(=O)c1ccccn1)C(N)=O` is less than 1e-06.
In turn, `NCCCC[C@H](NC(=O)[C@H](CCCC[C@H](NC(=O)[C@H](CC(=O)O)NC(=O)[C@H](CCC(=O)O)NC(=O)[C@@H]1CCC(=O)N1)C(=O)N[C@@H](CCCCN)C(=O)O)NC(=O)[C@H](CC(=O)O)NC(=O)[C@H](CCC(=O)O)NC(=O)[C@@H]1CCC(=O)N1)C(=O)O` [GLASPIMOD] had a Relative potency of 1.
As for `NCCCC[C@H](NC(=O)[C@H](CC[C@H](NC(=O)[C@H](CC(=O)O)NC(=O)[C@H](CO)NC(=O)c1ccccn1)C(=O)N[C@@H](CCCCN)C(=O)O)NC(=O)[C@H](CC(=O)O)NC(=O)[C@H](CO)NC(=O)c1ccccn1)C(=O)O`, the Relative potency is 10000.
`NCCCC[C@H](NC(=O)[C@H](CCC[C@H](NC(=O)[C@H](CC(=O)O)NC(=O)[C@H](CCC(=O)O)NC(=O)[C@@H]1CCC(=O)N1)C(=O)N[C@@H](CCCCN)C(=O)O)NC(=O)[C@H](CC(=O)O)NC(=O)[C@H](CCC(=O)O)NC(=O)[C@@H]1CCC(=O)N1)C(=O)O` gave a Relative potency of less than 1e-06.
In turn, `NCCCC[C@H](NC(=O)[C@H](CCCC[C@H](NC(=O)[C@H](CC(=O)O)NC(=O)[C@H](CCC(=O)O)NC(=O)c1cccs1)C(=O)N[C@@H](CCCCN)C(=O)O)NC(=O)[C@H](CC(=O)O)NC(=O)[C@H](CCC(=O)O)NC(=O)c1cccs1)C(=O)O` showed a Relative potency of less than 1e-06.
For `N=C(N)NCCC[C@@H](NC(=O)[C@H](CCCC[C@H](NC(=O)[C@H](CC(=O)O)NC(=O)[C@H](CCC(=O)O)NC(=O)[C@@H]1CCC(=O)N1)C(=O)N[C@H](CCCNC(=N)N)C(=O)O)NC(=O)[C@H](CC(=O)O)NC(=O)[C@H](CCC(=O)O)NC(=O)[C@@H]1CCC(=O)N1)C(=O)O`, the Relative potency was less than 1e-06.
In turn, `NCCCC[C@H](NC(=O)[C@H](CC[C@H](NC(=O)[C@H](CC(=O)O)NC(=O)[C@H](CCC(=O)O)NC(=O)c1ccccn1)C(=O)N[C@@H](CCCCN)C(N)=O)NC(=O)[C@H](CC(=O)O)NC(=O)[C@H](CCC(=O)O)NC(=O)c1ccccn1)C(N)=O` showed a Relative potency of 100.

(Values after ChEMBL document CHEMBL1129650, “Structure-activity relationships of novel hematoregulatory peptides” (1996).)
